Data as given in ChEMBL document CHEMBL4715825, “Synthesis and biological evaluations of marine oxohexadecenoic acids: PPARα/γ dual agonism and anti-diabetic target gene effects” (Eur J Med Chem, 2018).
Activity calls are given as the source filed them. The calls are words filed in the database; no cut-off is given here.

Tests used:
SGBS [1] = assay: Induction of adipogenesis in 8 day differentiated human SGBS cells assessed as upregulation of PPAR signalling genes at 25 uM incubated for 8 days by Illumina sequencing method; assay type: functional, cell-based
Summary of the method: (§1)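 SGBS cells were differentiated for 8 days: Quickdiff for days 0-4 with 2 µM rosiglitazone or 25 µM oxo-fatty acid:BSA, then 3FC. Total RNA was extracted (RIN 9.80-10.00) and strand-specific TruSeq libraries were sequenced on NextSeq 500 (2×75 bp paired-end). Reads were aligned to hg19 and quantified as RPKM. Data were expressed as log2 fold over day-0 cells (n = 2-4) and grouped into KEGG gene sets.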

SGBS [2] = assay: Induction of adipogenesis in 8 day differentiated human SGBS cells assessed as upregulation of fatty acid biosynthesis genes at 25 uM incubated for 8 days by Illumina sequencing method; assay type: functional, cell-based; summary of the method: as §1
SGBS [3] = assay: Induction of adipogenesis in 8 day differentiated human SGBS cells assessed as increase in ADIPOQ mRNA expression at 25 uM measured over 12 days by qRT-PCR analysis; assay type: functional, cell-based; conditions: time 12.0 day
Summary of the method: (§2)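 SGBS cells were grown to confluence (day 0). Quickdiff medium was supplemented with compound or rosiglitazone for 4 days, followed by 3FC medium. DMSO or DMSO:BSA served as control. RNA was harvested on days 0, 4, 8 and 12, and expression was measured by SYBR-green qPCR. Data are mean ± SEM of at least three biological replicates in duplicate.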

SGBS [4] = assay: Induction of adipogenesis in 8 day differentiated human SGBS cells assessed as increase in CEBPB mRNA expression at 25 uM measured upto 12 days by qRT-PCR analysis; assay type: functional, cell-based; conditions: time day <=12; summary of the method: as §2
[5] = target: T1, Oxysterols receptor LXR-beta (Homo sapiens) (UniProt P55055); assay: Agonist activity at recombinant human LXRbeta LBD (155 to 461 residues) expressed in African green monkey COS-1 cells at 25 to 50 uM incubated for 18 hrs by luciferase reporter gene assay; assay type: cell-based; conditions: dose 25-50 µM
T1 sequence (whole entry): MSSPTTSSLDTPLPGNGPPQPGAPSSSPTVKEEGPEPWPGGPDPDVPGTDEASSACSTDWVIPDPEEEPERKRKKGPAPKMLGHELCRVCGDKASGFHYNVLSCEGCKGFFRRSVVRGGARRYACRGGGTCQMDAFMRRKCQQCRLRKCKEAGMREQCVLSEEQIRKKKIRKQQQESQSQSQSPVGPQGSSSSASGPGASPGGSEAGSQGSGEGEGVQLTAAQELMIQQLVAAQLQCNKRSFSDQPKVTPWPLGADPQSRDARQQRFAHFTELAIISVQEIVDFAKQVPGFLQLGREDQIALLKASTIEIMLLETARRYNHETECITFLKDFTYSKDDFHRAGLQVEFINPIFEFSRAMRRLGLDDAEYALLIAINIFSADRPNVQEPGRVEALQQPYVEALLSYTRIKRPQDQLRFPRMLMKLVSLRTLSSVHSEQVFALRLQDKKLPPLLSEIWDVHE
Summary of the method: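 Transient Gal4 one-hybrid assay in COS-1 cells (7×10^4 per well), transfected 24 h after seeding. Plasmids were Gal4-DBD fused to the human nuclear receptor LBD, a 5×UAS-SV40 luciferase reporter and pRL-CMV Renilla control. Ligand in DMSO (final 0.1%) was added 5 h post-transfection. Dual-luciferase activity was read after 18 h, expressed as RLU, from three biological replicates in quadruplicate.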

SGBS [6] = assay: Induction of adipogenesis in 8 day differentiated human SGBS cells assessed as increase in FABP4 mRNA expression at 25 uM measured upto 12 days by qRT-PCR analysis; assay type: functional, cell-based; conditions: time day <=12; summary of the method: as §2
SGBS [7] = assay: Induction of adipogenesis in 8 day differentiated human SGBS cells assessed as increase in PLIN1 mRNA expression at 25 uM measured upto 12 days by qRT-PCR analysis; assay type: functional, cell-based; conditions: time day <=12; summary of the method: as §2
[8] = target: T2, Peroxisome proliferator-activated receptor alpha (Homo sapiens) (UniProt Q07869); assay: Agonist activity at human PPARalpha in 8 day differentiated human SGBS cells assessed as increase in PLIN1 gene expression at 25 uM incubated for 24 hrs by SYBR-green based qPCR analysis; assay type: cell-based
T2 sequence (whole entry): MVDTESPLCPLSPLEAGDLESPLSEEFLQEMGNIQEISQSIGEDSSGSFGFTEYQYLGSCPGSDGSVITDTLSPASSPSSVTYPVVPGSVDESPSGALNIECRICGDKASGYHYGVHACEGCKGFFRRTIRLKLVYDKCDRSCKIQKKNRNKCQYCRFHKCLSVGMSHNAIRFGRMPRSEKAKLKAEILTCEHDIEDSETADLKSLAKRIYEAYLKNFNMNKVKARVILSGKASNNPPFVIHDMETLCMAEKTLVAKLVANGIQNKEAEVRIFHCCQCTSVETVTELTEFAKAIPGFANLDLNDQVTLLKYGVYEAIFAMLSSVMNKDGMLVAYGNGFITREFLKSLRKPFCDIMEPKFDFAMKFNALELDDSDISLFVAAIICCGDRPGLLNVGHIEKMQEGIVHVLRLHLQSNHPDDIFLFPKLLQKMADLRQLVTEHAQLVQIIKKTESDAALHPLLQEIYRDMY
Summary of the method: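 SGBS preadipocytes were seeded at passage P6-P8 and grown to confluence. They were differentiated for 4 days in Quickdiff (3FC plus dexamethasone, IBMX and rosiglitazone), then kept in 3FC with medium renewed every fourth day. On day 8, cells were stimulated for 24 h in 3FC with compound:BSA or rosiglitazone. SYBR-green qPCR used gene-specific primers. Data are mean ± SEM of three biological replicates in duplicate.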

[9] = Cytotoxicity against African green monkey COS-1 cells assessed as cell viability at EC50 concentration for PPAR activation assay by XTT assay; assay type: cell-based; conditions: chlorocebus aethiops, read-out: Activity
Summary of the method: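 Run on COS-1 cells treated in parallel with the Gal4-LBD PPAR reporter assays. Metabolic NAD(P)H flux was measured by kit XTT assay per the maker's protocol. Absorbance was read at 450/690 nm.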

[10] = target: T3, Peroxisome proliferator-activated receptor gamma (Homo sapiens) (UniProt P37231); assay: Agonist activity at human PPARgamma in 8 day differentiated human SGBS cells assessed as increase in IRS1 gene expression at 25 uM incubated for 24 hrs by SYBR-green based qPCR analysis; assay type: cell-based; conditions: filed as agonist
T3 sequence (whole entry): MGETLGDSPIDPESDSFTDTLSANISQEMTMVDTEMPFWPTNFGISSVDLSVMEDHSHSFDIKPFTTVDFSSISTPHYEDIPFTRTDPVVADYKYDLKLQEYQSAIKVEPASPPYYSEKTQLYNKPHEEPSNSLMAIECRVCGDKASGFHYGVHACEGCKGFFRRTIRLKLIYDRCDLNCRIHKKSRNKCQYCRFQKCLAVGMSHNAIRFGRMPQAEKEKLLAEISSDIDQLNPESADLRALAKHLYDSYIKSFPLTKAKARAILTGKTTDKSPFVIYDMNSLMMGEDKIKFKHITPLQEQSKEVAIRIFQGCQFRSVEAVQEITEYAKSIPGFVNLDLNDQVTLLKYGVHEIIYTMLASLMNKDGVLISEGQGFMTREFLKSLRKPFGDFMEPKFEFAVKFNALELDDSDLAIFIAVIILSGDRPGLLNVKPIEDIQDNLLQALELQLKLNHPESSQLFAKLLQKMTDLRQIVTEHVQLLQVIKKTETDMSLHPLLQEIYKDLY

Activity [5]	Activity [8]	Activity [10]	Structure (SMILES)	Activity (SGBS [1])	Activity (SGBS [2])	Activity (SGBS [3])	Activity (SGBS [4])	Activity (SGBS [6])	Activity (SGBS [7])	viability [9]
inactive	inactive	Active	CCCCCCCC(=O)/C=C/CCCCCC(=O)O	Active	Active	Active	Active	Active	Active	> 90%
inactive	inactive	Active	CCCCC/C=C/C(=O)CCCCCCCC(=O)O	Active	Active	Active	Active	Active	Active	> 90%
